Measurements as given in EPA's CvTdb concentration-time database.

How the values were obtained:
Rat [1] = assay: concentration in brain after dosing; conditions: 864 h; dosed: Perfluorodecanoic acid; 10 mg/kg; oral; Female; Harlan Sprague Dawley
Rat [2] = assay: concentration in liver after dosing; conditions: 1848 h; dosed: Perfluorodecanoic acid; 10 mg/kg; oral; Male; Harlan Sprague Dawley
Rat [3] = assay: concentration in plasma after dosing; conditions: dosed: Perfluorodecanoic acid, 2 mg/kg, oral, Male, Harlan Sprague Dawley
Rat [4] = assay: concentration in plasma after dosing; conditions: dosed: Perfluorodecanoic acid, 2 mg/kg, iv, Male, F344
Rat [5] = assay: concentration in plasma after dosing; conditions: 2520 h; dosed: Perfluorodecanoic acid; 2 mg/kg; iv; Male; F344
Rat [6] = assay: concentration in plasma after dosing; conditions: dosed: Perfluorodecanoic acid, 2 mg/kg, iv, Male, F344; remark: listed apart in the source
Rat [7] = assay: concentration in plasma after dosing; conditions: 40 min; dosed: dichloroacetic acid; 100 mg/kg; oral; Male; F344
Rat [8] = assay: concentration in plasma after dosing; conditions: 2 h; dosed: dichloroacetic acid; 60 mg/kg; iv; Female; Harlan Sprague-Dawley
human = assay: concentration in plasma after dosing; negative times count back from the end of exposure; conditions: dosed: trichloroethylene, 100 ppm, inhalation, duration: 4 hr, person
How it was run: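 Points were largely digitised from plot screenshots with WebPlotDigitizer or otherwise copied from tables, and they remain in the units each source reported. They come from published in vivo toxicokinetic studies and two structured collections. Sampling and analytical methods follow each source and were often not reported.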

Rat [9] = assay: concentration in plasma after dosing; conditions: 22 h; dosed: Primidone; 30 mg/kg; oral; Male; F344
Rat [10] = assay: concentration in plasma after dosing; conditions: 1.5 h; dosed: Primidone; 30 mg/kg; oral; Female; F344
Rat [11] = assay: concentration in plasma after dosing; conditions: 12 h; dosed: Primidone; 30 mg/kg; oral; Male; F344
Rat [12] = assay: concentration in plasma after dosing; conditions: 0.5 h; dosed: Wyeth-14643; 5.0 mg/kg; oral; Male; Sprague-Dawley
Rat [13] = assay: concentration in plasma after dosing; conditions: dosed: Wyeth-14643, 2.0 mg/kg, oral, Male, Sprague-Dawley
Rat [14] = assay: concentration in kidney after dosing; conditions: 6 h; dosed: Fluorotelomer alcohol 8+2; 80 mg/kg; oral; Female; Harlan Sprague Dawley
Rat [15] = assay: concentration in kidney after dosing; conditions: 1 h; dosed: Fluorotelomer alcohol 8+2; 24 mg/kg; oral; Male; Harlan Sprague Dawley
Rat [16] = assay: concentration in plasma after dosing; conditions: dosed: Fluorotelomer alcohol 8+2, 12 mg/kg, iv, Male, F344
Rat [17] = assay: concentration in plasma after dosing; conditions: dosed: Fluorotelomer alcohol 8+2, 12 mg/kg, oral, Male, Harlan Sprague Dawley
Rat [18] = assay: concentration in liver after dosing; conditions: 8 h; dosed: Thiodiglycolic Acid; 20 mg/kg; iv; Female; Harlan Sprague Dawley
Rat [19] = assay: concentration in liver after dosing; conditions: 4 h; dosed: Thiodiglycolic Acid; 20 mg/kg; iv; Male; Harlan Sprague Dawley
Rat [20] = assay: concentration in liver after dosing; conditions: 6.667 h; dosed: Thiodiglycolic Acid; 20 mg/kg; iv; Female; Harlan Sprague Dawley
Rat [21] = assay: concentration in liver after dosing; conditions: 1 h; dosed: Thiodiglycolic Acid; 20 mg/kg; iv; Male; Harlan Sprague Dawley
Rat [22] = assay: concentration in thymus after dosing; conditions: 1 h; dosed: Thiodiglycolic Acid; 20 mg/kg; iv; Female; Harlan Sprague Dawley
Rat [23] = assay: concentration in plasma after dosing; conditions: 1 h; dosed: Thiodiglycolic Acid; 20 mg/kg; iv; Male; Harlan Sprague Dawley
Rat [24] = assay: concentration in thymus after dosing; conditions: 10 min; dosed: Thiodiglycolic Acid; 20 mg/kg; iv; Male; F344
Rat [25] = assay: concentration in thymus after dosing; conditions: 6.667 h; dosed: Thiodiglycolic Acid; 20 mg/kg; iv; Female; Harlan Sprague Dawley
Rat [26] = assay: concentration in thymus after dosing; conditions: 5.333 h; dosed: Thiodiglycolic Acid; 20 mg/kg; iv; Female; Harlan Sprague Dawley
Rat [27] = assay: concentration in thymus after dosing; conditions: 6.667 h; dosed: Thiodiglycolic Acid; 20 mg/kg; iv; Female; Harlan Sprague Dawley; remark: listed apart in the source
Rat [28] = assay: concentration in plasma after dosing; conditions: 40 min; dosed: Thiodiglycolic Acid; 20 mg/kg; iv; Male; Harlan Sprague Dawley
Rat [29] = assay: concentration in plasma after dosing; conditions: dosed: Bis 2-Chloroethoxy Methane, 40 mg/kg, iv, Male, Harlan Sprague Dawley
Rat [30] = assay: concentration in plasma after dosing; conditions: 3 h; dosed: Bis 2-Chloroethoxy Methane; 40 mg/kg; iv; Male; Harlan Sprague Dawley
Rat [31] = assay: concentration in plasma after dosing; conditions: 3 h; dosed: Bis 2-Chloroethoxy Methane; 20 mg/kg; iv; Female; F344
Rat [32] = assay: concentration in plasma after dosing; conditions: 6 h; dosed: Bis 2-Chloroethoxy Methane; 20 mg/kg; iv; Female; F344
Rat [33] = assay: concentration in thymus after dosing; conditions: 6 h; dosed: Bis 2-Chloroethoxy Methane; 20 mg/kg; iv; Female; F344
Rat [34] = assay: concentration in thymus after dosing; conditions: 3 h; dosed: Bis 2-Chloroethoxy Methane; 20 mg/kg; iv; Male; F344
Rat [35] = assay: concentration in plasma after dosing; conditions: 4 h; dosed: Di-n-butyl phthalate; 20 mg/kg; iv; Male; Sprague-Dawley

Work on `O=C(O)C(F)(F)C(F)(F)C(F)(F)C(F)(F)C(F)(F)C(F)(F)C(F)(F)C(F)(F)C(F)(F)F` [Perfluorodecanoic acid] yielded a concentration in brain (Rat [1]) of 1010 ng/g, a concentration in liver (Rat [2]) of 32000 ng/g and a concentration in plasma (Rat [3]; 0.5 h) of 1690 ng/mL. The concentration in plasma (Rat [3]; 24 h) was 6460 ng/mL, the concentration in plasma (Rat [3]; 1848 h) was 968 ng/mL and the concentration in plasma (Rat [4]; 24 h) was 5820 ng/mL. For the same compound, the concentration in plasma (Rat [4]; 1848 h) was 764 ng/mL, the concentration in plasma (Rat [5]) was 209 ng/mL and the concentration in plasma (Rat [6]; 1 h) was 5930 ng/mL. It also gave a concentration in plasma (Rat [6]; 528 h) of 2060 ng/mL and a concentration in plasma (Rat [6]; 3360 h) of 272 ng/mL.

`O=C(O)C(Cl)Cl` [dichloroacetic acid] showed a concentration in plasma (Rat [7]) of 39.4 µg/mL, a concentration in plasma (Rat [8]) of 1.17 µg/mL and a concentration in plasma (human; 0 h) of 12 ng/mL. It also gave a concentration in plasma (human; -2 h, during exposure) of 8 ng/mL and a concentration in plasma (human; -3 h, during exposure) of 6 ng/mL.

Work on `CCC1(c2ccccc2)C(=O)NC(=O)NC1=O` [Phenobarbital] yielded a concentration in plasma (Rat [9]) of 1.03 µg/mL, a concentration in plasma (Rat [10]) of 0.38 µg/mL and a concentration in plasma (Rat [11]) of 2.66 µg/mL.

Compound `Cc1cccc(Nc2cc(Cl)nc(SCC(=O)O)n2)c1C` has a concentration in plasma (Rat [12]) of 3.83 µg/mL, a concentration in plasma (Rat [13]; 1 h) of 0.904 µg/mL and a concentration in plasma (Rat [13]; 6 h) of 0.2 µg/mL.

In the case of `OCCC(F)(F)C(F)(F)C(F)(F)C(F)(F)C(F)(F)C(F)(F)C(F)(F)C(F)(F)F` [Fluorotelomer alcohol 8+2], the concentration in kidney (Rat [14]) is reported as 905 ng/g, the concentration in kidney (Rat [15]) is reported as 1140 ng/g and the concentration in plasma (Rat [16]; 0.5 h) is reported as 1410 ng/mL. For the same compound, the concentration in plasma (Rat [16]; 9 h) was 26.1 ng/mL, the concentration in plasma (Rat [17]; 5 min) was 2.04 ng/mL and the concentration in plasma (Rat [17]; 3 h) was 147 ng/mL.

With `O=C(O)CSCC(=O)O` [Thiodiglycolic Acid] the concentration in liver (Rat [18]) was 45300 ng/g, the concentration in liver (Rat [19]) was 70900 ng/g and the concentration in liver (Rat [20]) was 2190 ng/g. For the same compound, the concentration in liver (Rat [21]) was 162000 ng/g, the concentration in thymus (Rat [22]) was 3010 ng/g and the concentration in plasma (Rat [23]) was 2150 ng/mL. It also gave a concentration in thymus (Rat [24]) of 6960 ng/g, a concentration in thymus (Rat [25]) of 245 ng/g and a concentration in thymus (Rat [26]) of 372 ng/g. It also gave a concentration in thymus (Rat [27]) of 329 ng/g and a concentration in plasma (Rat [28]) of 2000 ng/mL.

Work on `ClCCOCOCCCl` [Bis 2-Chloroethoxy Methane] yielded a concentration in plasma (Rat [29]; 20 min) of 9720 ng/mL, a concentration in plasma (Rat [29]; 6.667 h) of 40.1 ng/mL and a concentration in plasma (Rat [30]) of 362 ng/mL. The concentration in plasma (Rat [31]) was 87.3 ng/mL, the concentration in plasma (Rat [32]) was 17.6 ng/mL and the concentration in thymus (Rat [33]) was 32.1 ng/g. For the same compound, the concentration in thymus (Rat [34]) was 134 ng/g.

For `CCCCOC(=O)c1ccccc1C(=O)O` [Mono-n-butyl phthalate], the concentration in plasma (Rat [35]) was 0.726 µg/mL.
